Where two headings read alike, the source gives them in different places.
Tests used:
PD‐1/PD−L1 = PD‐1/PD−L1 (Homo sapiens, UniProt Q9NZQ7); test: Homogenous time-resolved fluorescence; format: binding; conditions: read-out: Measured IC50; HTRF PD-1/PD-L1 assay; mean±SD, n=2–3 in triplicate
Summary of the method: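 Competitive TR-FRET (HTRF) kit assay: PD-L1-6His-tag and PD-1-Ig, detected by anti-human IgG-Eu³⁺ cryptate and anti-6HIS-XL665 antibody. Test compounds plated per the kit instructions. Signal read on a multimode plate reader, and IC50 derived from the inhibition of PD-1/PD-L1 binding.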

PD−L1 = conditions: cited from earlier work

PD‐1/PD−L1, sequence (Q9NZQ7 19-238 limits assumed): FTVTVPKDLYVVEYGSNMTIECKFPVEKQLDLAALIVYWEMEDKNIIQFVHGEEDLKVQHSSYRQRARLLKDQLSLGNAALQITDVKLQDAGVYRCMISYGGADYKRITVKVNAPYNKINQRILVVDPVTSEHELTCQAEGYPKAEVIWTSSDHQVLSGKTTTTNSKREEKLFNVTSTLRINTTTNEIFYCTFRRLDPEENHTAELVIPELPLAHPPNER

Row | IC50 (PD‐1/PD−L1) [nM] | Substance | IC50 (PD−L1; read-out: Reported IC50, literature value) [nM] | IC50 (PD−L1; read-out: reported IC50, reported value for BMS71) [nM]
1 | 2.25 ± 0.36 | Atezolizumab: therapeutic antibody targeting PD−L1 | 3.83 | –
2 | – | Cyclo(AcPhe−^mPhe−^mNle−^mGly−Asp−Val−^mPhe−Tyr−^mGly−Trp−Tyr−Leu−Cys)‐Gly−NH2 [BMS71] | – | 7
